{"source": "ChEMBL document CHEMBL3259621", "about": "“Novel merosesquiterpene exerts a potent antitumor activity against breast cancer cells in vitro and in vivo” (Eur J Med Chem, 2014)", "key": {"MCF7 [1]": {"tested_on": "MCF7", "test": "Cell cycle arrest in human MCF7 cells assessed as accumulation at […] phase after 48 hrs by propidium iodide/RNAse staining-based FACS analysis", "format": "functional"}, "MCF7 [2]": {"tested_on": "MCF7", "test": "Induction of apoptosis in human MCF7 cells assessed as apoptotic cells at 3 uM after 48 hrs by annexin V staining-based flow cytometry (reference value: 3.44 %)", "format": "functional"}, "MCF7 [3]": {"tested_on": "MCF7", "test": "Induction of apoptosis in human MCF7 cells assessed as reduction in c-myc expression at 2 uM after 16 hrs by Western blotting analysis relative to control", "format": "functional", "design": "scale not given: the % may be the effect or the level left", "summary_of_the_method": "(§1)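 MCF-7 seeded at 5 × 10⁴/cm² and exposed at 24 h to 2 µM compound for 0, 4, 8, 16 and 24 h. Lysates separated on 12% SDS gels, transferred to nitrocellulose, blocked in 5% milk. Primary antibodies applied overnight at 4 °C, then secondary 1 h at room temperature. Detection by ECL chemiluminescence with β-actin as loading reference.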"}, "MCF7 [4]": {"tested_on": "MCF7", "test": "Induction of apoptosis in human MCF7 cells assessed as increase in p27 expression at 2 uM after 4 to 24 hrs by Western blotting analysis relative to control", "format": "functional, cell-based", "summary_of_the_method": "as §1"}, "[5]": {"target": "Mitogen-activated protein kinase; ERK1/ERK2 (Homo sapiens) (UniProt P27361+P28482)", "sequence (P27361 whole entry, looked up)": "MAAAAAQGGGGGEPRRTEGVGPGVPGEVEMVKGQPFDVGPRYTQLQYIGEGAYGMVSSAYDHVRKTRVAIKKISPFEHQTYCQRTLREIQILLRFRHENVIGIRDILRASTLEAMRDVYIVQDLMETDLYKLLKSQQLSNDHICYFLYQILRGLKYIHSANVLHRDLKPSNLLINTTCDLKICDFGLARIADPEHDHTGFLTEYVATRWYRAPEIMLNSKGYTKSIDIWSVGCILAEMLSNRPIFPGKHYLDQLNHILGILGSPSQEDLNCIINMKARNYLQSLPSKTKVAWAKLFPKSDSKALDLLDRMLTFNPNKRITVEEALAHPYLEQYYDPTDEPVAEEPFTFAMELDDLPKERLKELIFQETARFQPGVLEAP", "sequence (P28482 whole entry, looked up)": "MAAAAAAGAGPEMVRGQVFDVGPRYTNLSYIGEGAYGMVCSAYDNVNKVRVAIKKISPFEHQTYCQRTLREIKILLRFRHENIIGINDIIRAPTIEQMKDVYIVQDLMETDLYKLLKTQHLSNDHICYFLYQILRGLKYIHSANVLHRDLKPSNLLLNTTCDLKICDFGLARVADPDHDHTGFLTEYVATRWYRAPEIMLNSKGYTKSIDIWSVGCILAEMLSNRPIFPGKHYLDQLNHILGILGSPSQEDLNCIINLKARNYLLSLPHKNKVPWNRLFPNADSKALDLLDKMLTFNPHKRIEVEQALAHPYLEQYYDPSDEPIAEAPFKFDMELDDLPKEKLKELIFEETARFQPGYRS", "test": "Increase of p44/42 MAPK phosphorylation in human MCF7 cells at 2 uM after 4 to 24 hrs by Western blotting analysis relative to control", "format": "cell-based", "summary_of_the_method": "as §1"}, "[6]": {"test": "Antitumor activity against mouse E0771 cells allografted in C57BL/6 mouse assessed as mean tumor volume at 5 to 15 mg/kg, po measured on day 42 relative to vehicle-treated control", "format": "functional", "conditions": "dose mg/kg 5-15", "summary_of_the_method": "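C57BL/6 mice (40) injected subcutaneously in the right side with 1 × 10⁶ E0771 cells. At day 9, with tumors at 75 mm³, randomized into four groups of 10 and dosed orally six times with vehicle (1% methylcellulose) or compound at 5, 10 or 15 mg/kg. Tumor volume followed to day 42.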"}, "T84": {"tested_on": "T84", "test": "Cytotoxicity against human T84 cells after 3 days by SRB assay", "format": "functional, cell-based", "conditions": "T84, 72 h", "summary_of_the_method": "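Cells seeded in quadruplicate at 5 × 10³ cells/cm². Compound added at 24 h over increasing concentrations for 3 days. Cells fixed with cold 10% TCA, stained with 0.4% sulforhodamine B in 1% acetic acid, dye solubilized in 10 mM Tris pH 10.5, OD read at 492 nm. IC50 taken by linear interpolation of the semi-log dose-response curve. DMSO below 0.1% final.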"}, "HT-29": {"tested_on": "HT-29", "test": "Cytotoxicity against human HT-29 cells after 3 days by SRB assay", "format": "functional, cell-based", "conditions": "HT-29, 72 h", "summary_of_the_method": "(§2)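 Cells seeded at 5 × 10³ cells/cm² in quadruplicate and, after 24 h, treated with increasing concentrations for 3 days. Compounds diluted from DMSO stock, final DMSO <0.1% v/v. Cells were fixed with cold 10% TCA, stained with 0.4% sulforhodamine B in 1% acetic acid, and dye solubilised in 10 mM Tris-base pH 10.5. OD read at 492 nm. IC50 obtained by linear interpolation on a semi-log dose-response curve.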"}, "SW480": {"tested_on": "SW480", "test": "Cytotoxicity against human SW480 cells after 3 days by SRB assay", "format": "functional, cell-based", "conditions": "SW480, 72 h", "summary_of_the_method": "as §2"}, "[7]": {"test": "Therapeutic index, ratio of IC50 for human CCD-18Co cells to IC50 for human HT-29 cells", "format": "cell-based", "conditions": "CCD-18Co cells versus HT-29 cells, read-out: Ratio IC50"}}, "note": "The source made the active and inactive calls. No cut-off for these calls is given here.", "data": [{"compound": "C=C1CC[C@@H]2[C@](C)(CCC[C@]2(C)C(=O)OC)[C@H]1Cc1c(C)ccc2c1C(=O)C=CC2=O", "values": [{"measurement": "Activity", "setting": "MCF7 [1]", "result": "Dose-dependent effect"}, {"measurement": "Activity", "setting": "MCF7 [2]", "result": 57.8, "unit": "%"}, {"measurement": "Activity", "setting": "MCF7 [3]", "result": 50, "unit": "%"}, {"measurement": "Activity", "setting": "MCF7 [4]", "result": "Active"}, {"measurement": "Activity", "setting": "[5]", "result": "Active"}, {"measurement": "fold change (FC)", "setting": "[6]", "result": 2.4}, {"measurement": "IC50", "setting": "T84", "result": 560, "unit": "nM"}, {"measurement": "IC50", "setting": "HT-29", "result": 1970, "unit": "nM"}, {"measurement": "IC50", "setting": "SW480", "result": 920, "unit": "nM"}, {"measurement": "selectivity ratio", "setting": "[7]", "result": 0.17}]}]}
